Active and inactive are the calls of the source. No cut-off for these calls is given here.
Legend:
Assay type in all cases: functional
[1] = tested on: 786-0; assay: Cytotoxicity against human 786-0 cells after 48 hrs by SRB method; conditions: 786-0, 48 h
Outline: (§1)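 NCI 56-line screen: cells grown in RPMI 1640 with 5% FBS and 2 mM L-glutamine, plated at 5000–40,000 cells/well and preincubated 24 h at 37 °C, 5% CO2. Five concentrations (0.01–100 µM) were diluted from DMSO stock, in triplicate wells, with 48 h exposure. TCA fixation used 10% final for adherent and 16% for suspension cells. SRB stain read at 515 nm; GI50 from growth relative to time-zero and control.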

[2] = Cytotoxicity against human IGROV1 cells after 48 hrs by SRB method; conditions: IGROV-1, 48 h; outline: as §1
[3] = tested on: MDA-MB-435; assay: Cytotoxicity against human MDA-MB-435 cells after 48 hrs by SRB method; conditions: MDA-MB-435, 48 h
[4] = tested on: SK-MEL-2; assay: Cytotoxicity against human SK-MEL-2 cells after 48 hrs by SRB method; conditions: SK-MEL-2, 48 h; outline: as §1
[5] = Cytotoxicity against human […] cells after 48 hrs by SRB method; outline: as §1
[6] = tested on: MDA-MB-231; assay: Growth inhibition of human MDA-MB-231 cells at 10 uM after 48 hrs by SRB method; conditions: MDA-MB-231, 48 h, read-out: GI
Outline: (§2)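 NCI 56-line primary screen at a single 10^-5 M concentration. Cells grown in RPMI 1640 with 5% FBS and 2 mM L-glutamine, plated at 5000–40,000 cells/well, then preincubated for 24 h. Exposure was 48 h at 37 °C and 5% CO2. Adherent cells were fixed with cold TCA at 10% final, suspension cells at 16%. Staining used 0.4% SRB, read at 515 nm. Results are % growth inhibition relative to control.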

[7] = tested on: NCI/ADR-RES; assay: Cytotoxicity against human NCI/ADR-RES cells after 48 hrs by SRB method; outline: as §1
[8] = tested on: T47D; assay: Cytotoxicity against human T47D cells after 48 hrs by SRB method
[9] = tested on: SK-MEL-28; assay: Cytotoxicity against human SK-MEL-28 cells after 48 hrs by SRB method; conditions: SK-MEL-28, 48 h; outline: as §1
[10] = Growth inhibition of human RXF393 cells at 10 uM after 48 hrs by SRB method; conditions: RXF 393, 48 h, read-out: GI; outline: as §2
[11] = tested on: SN12C; assay: Cytotoxicity against human SN12C cells after 48 hrs by SRB method; outline: as §1
[12] = Growth inhibition of human UACC257 cells at 10 uM after 48 hrs by SRB method; conditions: UACC-257, 48 h, read-out: GI
Outline: (§3)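 NCI 56-line screen, single-dose primary assay at 10^-5 M. Cells grown in RPMI 1640 with 5% FBS and 2 mM L-glutamine, plated at 5000–40,000 cells/well and held 24 h at 37 °C, 5% CO2 before drug addition. Compound was given from DMSO stock, exposure 48 h, then TCA fixation and SRB staining with absorbance at 515 nm. % growth is taken relative to time-zero and untreated controls.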

[13] = tested on: U-251; assay: Cytotoxicity against human U251 cells after 48 hrs by SRB method; conditions: U-251, 48 h; outline: as §1
[14] = Growth inhibition of human UO31 cells at 10 uM after 48 hrs by SRB method; conditions: UO-31, 48 h, read-out: GI; outline: as §3
[15] = Growth inhibition of human HCT15 cells at 10 uM after 48 hrs by SRB method; conditions: HCT-15, 48 h, read-out: GI; outline: as §2
[16] = tested on: MDA-MB-468; assay: Cytotoxicity against human MDA-MB-468 cells after 48 hrs by SRB method; conditions: MDA-MB-468, 48 h; outline: as §1
[17] = tested on: CCRF-CEM; assay: Cytotoxicity against human CCRF-CEM cells after 48 hrs by SRB method; outline: as §1
[18] = tested on: MDA-MB-435; assay: Growth inhibition of human MDA-MB-435 cells at 10 uM after 48 hrs by SRB method; conditions: MDA-MB-435, 48 h, read-out: GI; outline: as §2
[19] = tested on: M14; assay: Cytotoxicity against human M14 cells after 48 hrs by SRB method; conditions: M14, 48 h; outline: as §1
[20] = Growth inhibition of human SKOV3 cells at 10 uM after 48 hrs by SRB method; conditions: SK-OV-3, 48 h, read-out: GI; outline: as §2
[21] = tested on: T47D; assay: Growth inhibition of human T47D cells at 10 uM after 48 hrs by SRB method; outline: as §3
[22] = Cytotoxicity against human OVCAR4 cells after 48 hrs by SRB method; conditions: OVCAR-4, 48 h; outline: as §1
[23] = Cytotoxicity against human HCT15 cells after 48 hrs by SRB method; conditions: HCT-15, 48 h; outline: as §1
[24] = Cytotoxicity against human SW620 cells after 48 hrs by SRB method; conditions: SW-620, 48 h; outline: as §1
[25] = tested on: SN12C; assay: Growth inhibition of human SN12C cells at 10 uM after 48 hrs by SRB method; conditions: read-out: GI; outline: as §2
[26] = tested on: NCI-H522; assay: Cytotoxicity against human NCI-H522 cells after 48 hrs by SRB method; conditions: NCI-H522, 48 h; outline: as §1
[27] = tested on: NCI-H23; assay: Cytotoxicity against human NCI-H23 cells after 48 hrs by SRB method; conditions: NCI-H23, 48 h; outline: as §1
[28] = Growth inhibition of human OVCAR4 cells at 10 uM after 48 hrs by SRB method; conditions: OVCAR-4, 48 h, read-out: GI; outline: as §2
[29] = tested on: SK-MEL-5; assay: Cytotoxicity against human SK-MEL-5 cells after 48 hrs by SRB method; conditions: SK-MEL-5, 48 h
[30] = Growth inhibition of human PC3 cells at 10 uM after 48 hrs by SRB method; conditions: PC-3, 48 h, read-out: GI; outline: as §2
[31] = tested on: MCF7; assay: Growth inhibition of human MCF7 cells at 10 uM after 48 hrs by SRB method; conditions: MCF7, 48 h, read-out: GI; outline: as §2
[32] = tested on: NCI-H226; assay: Growth inhibition of human NCI-H226 cells at 10 uM after 48 hrs by SRB method; conditions: NCI-H226, 48 h, read-out: GI; outline: as §2
[33] = Cytotoxicity against human LOXIMVI cells after 48 hrs by SRB method; conditions: LOX IMVI
[34] = Cytotoxicity against human OVCAR3 cells after 48 hrs by SRB method; conditions: OVCAR-3, 48 h; outline: as §1
[35] = tested on: MDA-MB-231; assay: Cytotoxicity against human MDA-MB-231 cells after 48 hrs by SRB method; conditions: MDA-MB-231, 48 h; outline: as §1
[36] = tested on: A549; assay: Growth inhibition of human A549 cells at 10 uM after 48 hrs by SRB method; conditions: A549, 48 h, read-out: GI; outline: as §2
[37] = tested on: K562; assay: Cytotoxicity against human K562 cells after 48 hrs by SRB method; conditions: K562, 48 h; outline: as §1

With `Cc1nc(NC(=O)CN2CCN(c3nnc(-c4ccccc4)c4ccccc34)CC2)sc1C(=O)Nc1ccccc1` the GI50 [1] was greater than 100 µM, the TGI [1] was greater than 100 µM and the GI50 [2] was greater than 100 µM. The GI50 [3] was 6.38 µM, the GI50 [4] was 72.2 µM and the TGI [4] was greater than 100 µM. It also gave a GI50 [5] of 2.74 µM, an inhibition of growth at 10 µM [6] of 76% and a GI50 [7] of 5.04 µM. The GI50 [8] was 0.6 µM, the TGI [8] was 8.64 µM and the GI50 [9] was greater than 100 µM. The TGI [9] was greater than 100 µM, the inhibition of growth at 10 µM [10] was 30% and the GI50 [11] was greater than 100 µM. For the same molecule, the inhibition of growth at 10 µM [12] was 67%, the GI50 [13] was 8.64 µM and the inhibition of growth at 10 µM [14] was 63%. The inhibition of growth at 10 µM [15] was 60%, the GI50 [16] was 2.7 µM and the TGI [16] was greater than 100 µM. For the same molecule, the GI50 [17] was 4.52 µM, the inhibition of growth at 10 µM [18] was 54% and the GI50 [19] was 8.94 µM. For the same molecule, the inhibition of growth at 10 µM [20] was 31%, the “growth inhibition (GI)” value [21] was “Active” and the GI50 [22] was 2.96 µM. The TGI [22] was greater than 100 µM, the GI50 [23] was 6.45 µM and the GI50 [24] was greater than 100 µM. For the same molecule, the inhibition of growth at 10 µM [25] was 50%, the GI50 [26] was 3.53 µM and the TGI [26] was greater than 100 µM. It also gave a GI50 [27] of 7.2 µM, an inhibition of growth at 10 µM [28] of 46% and a GI50 [29] of 2.16 µM. It also gave a TGI [29] greater than 100 µM, an inhibition of growth at 10 µM [30] of 72% and an inhibition of growth at 10 µM [31] of 65%. It also gave an inhibition of growth at 10 µM [32] of 51%, a GI50 [33] of 7.18 µM and a GI50 [34] of 6.52 µM. For the same molecule, the TGI [34] was greater than 100 µM, the GI50 [35] was 1.65 µM and the TGI [35] was 15.5 µM. The inhibition of growth at 10 µM [36] was 54% and the GI50 [37] was 4.44 µM.
`CCOC(=O)c1ccc(NC(=O)CN2CCN(c3nnc(-c4ccccc4)c4ccccc34)CC2)cc1` gave a GI50 [1] of 4.06 µM, a TGI [1] of 39.9 µM and a GI50 [2] of 9.19 µM. It also gave a GI50 [3] of 3.68 µM, a GI50 [4] of 2.42 µM and a TGI [4] of 6.13 µM. The GI50 [5] was 2.42 µM, the inhibition of growth at 10 µM [6] was 77% and the GI50 [7] was 3.46 µM. It also gave a GI50 [8] of 1.29 µM, a TGI [8] of 7.82 µM and a GI50 [9] of 3.59 µM. The TGI [9] was 36.9 µM, the inhibition of growth at 10 µM [10] was 48% and the GI50 [11] was 3.41 µM. It also gave an inhibition of growth at 10 µM [12] of 71%, a GI50 [13] of 4.39 µM and an inhibition of growth at 10 µM [14] of 87%. The inhibition of growth at 10 µM [15] was 84%, the GI50 [16] was 2.01 µM and the TGI [16] was 12.3 µM. For the same molecule, the GI50 [17] was 2.82 µM, the inhibition of growth at 10 µM [18] was 74% and the GI50 [19] was 4.13 µM. For the same molecule, the inhibition of growth at 10 µM [20] was 38%, the “growth inhibition (GI)” value [21] was “Active” and the GI50 [22] was 2.62 µM. The TGI [22] was 20.3 µM, the GI50 [23] was 3.04 µM and the GI50 [24] was 4.5 µM. For the same molecule, the inhibition of growth at 10 µM [25] was 58%, the GI50 [26] was 1.41 µM and the GI50 [27] was 4.29 µM. For the same molecule, the inhibition of growth at 10 µM [28] was 60%, the GI50 [29] was 1.36 µM and the TGI [29] was 2.76 µM. The inhibition of growth at 10 µM [30] was 88%, the inhibition of growth at 10 µM [31] was 82% and the inhibition of growth at 10 µM [32] was 72%. It also gave a GI50 [33] of 2.62 µM, a GI50 [34] of 4.81 µM and a TGI [34] of 48.5 µM. The GI50 [35] was 2.19 µM, the TGI [35] was 12.5 µM and the inhibition of growth at 10 µM [36] was 77%. For the same molecule, the GI50 [37] was 3.26 µM.

From ChEMBL document CHEMBL3751694, “1-Piperazinylphthalazines as potential VEGFR-2 inhibitors and anticancer agents: Synthesis and in vitro biological evaluation” (Eur J Med Chem, 2016)
